In ChEMBL document CHEMBL1155278, “3,4-Diaryl-isoxazoles and -imidazoles as potent dual inhibitors of p38alpha mitogen activated protein kinase and casein kinase 1delta” (J Med Chem, 2009):
Activity calls are given as the source filed them. The calls are words filed in the database; no cut-off is given here.

Assays:
[1] = molecular target: Serine/threonine-protein kinase PLK1 (Homo sapiens) (UniProt P53350); test: Inhibition of okadaic acid-induced PLK1 assessed as residual activity at 10 uM by Cherenkov counting relative to control in presence of 5 uM ATP
Sequence of Serine/threonine-protein kinase PLK1 (Homo sapiens) (P53350 whole entry): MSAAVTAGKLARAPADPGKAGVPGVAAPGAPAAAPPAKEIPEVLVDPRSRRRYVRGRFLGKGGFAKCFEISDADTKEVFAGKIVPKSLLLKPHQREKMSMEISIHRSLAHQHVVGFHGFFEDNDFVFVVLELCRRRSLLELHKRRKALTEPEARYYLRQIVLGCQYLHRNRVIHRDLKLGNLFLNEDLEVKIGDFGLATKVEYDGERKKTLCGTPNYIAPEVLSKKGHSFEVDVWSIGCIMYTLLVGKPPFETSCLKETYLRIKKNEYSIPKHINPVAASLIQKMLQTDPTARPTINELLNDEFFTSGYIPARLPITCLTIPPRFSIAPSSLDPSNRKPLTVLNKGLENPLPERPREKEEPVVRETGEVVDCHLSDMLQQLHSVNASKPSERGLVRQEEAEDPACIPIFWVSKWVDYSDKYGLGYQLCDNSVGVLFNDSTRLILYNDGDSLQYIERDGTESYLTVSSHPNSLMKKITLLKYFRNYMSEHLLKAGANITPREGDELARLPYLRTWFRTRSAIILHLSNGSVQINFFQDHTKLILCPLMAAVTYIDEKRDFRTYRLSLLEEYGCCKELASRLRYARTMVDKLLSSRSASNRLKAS
Summary of the method: (§1)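 Single-concentration profiling at 10 μM in a 78-kinase panel. Kinase activity is expressed as a percentage of control assays run without compound.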

[2] = molecular target: Homeodomain-interacting protein kinase 2 (Homo sapiens) (UniProt Q9H2X6); test: Inhibition of HIPK2 assessed as residual activity at 10 uM by Cherenkov counting relative to control in presence of 5 uM ATP
Sequence of Homeodomain-interacting protein kinase 2 (Homo sapiens) (Q9H2X6 whole entry, looked up): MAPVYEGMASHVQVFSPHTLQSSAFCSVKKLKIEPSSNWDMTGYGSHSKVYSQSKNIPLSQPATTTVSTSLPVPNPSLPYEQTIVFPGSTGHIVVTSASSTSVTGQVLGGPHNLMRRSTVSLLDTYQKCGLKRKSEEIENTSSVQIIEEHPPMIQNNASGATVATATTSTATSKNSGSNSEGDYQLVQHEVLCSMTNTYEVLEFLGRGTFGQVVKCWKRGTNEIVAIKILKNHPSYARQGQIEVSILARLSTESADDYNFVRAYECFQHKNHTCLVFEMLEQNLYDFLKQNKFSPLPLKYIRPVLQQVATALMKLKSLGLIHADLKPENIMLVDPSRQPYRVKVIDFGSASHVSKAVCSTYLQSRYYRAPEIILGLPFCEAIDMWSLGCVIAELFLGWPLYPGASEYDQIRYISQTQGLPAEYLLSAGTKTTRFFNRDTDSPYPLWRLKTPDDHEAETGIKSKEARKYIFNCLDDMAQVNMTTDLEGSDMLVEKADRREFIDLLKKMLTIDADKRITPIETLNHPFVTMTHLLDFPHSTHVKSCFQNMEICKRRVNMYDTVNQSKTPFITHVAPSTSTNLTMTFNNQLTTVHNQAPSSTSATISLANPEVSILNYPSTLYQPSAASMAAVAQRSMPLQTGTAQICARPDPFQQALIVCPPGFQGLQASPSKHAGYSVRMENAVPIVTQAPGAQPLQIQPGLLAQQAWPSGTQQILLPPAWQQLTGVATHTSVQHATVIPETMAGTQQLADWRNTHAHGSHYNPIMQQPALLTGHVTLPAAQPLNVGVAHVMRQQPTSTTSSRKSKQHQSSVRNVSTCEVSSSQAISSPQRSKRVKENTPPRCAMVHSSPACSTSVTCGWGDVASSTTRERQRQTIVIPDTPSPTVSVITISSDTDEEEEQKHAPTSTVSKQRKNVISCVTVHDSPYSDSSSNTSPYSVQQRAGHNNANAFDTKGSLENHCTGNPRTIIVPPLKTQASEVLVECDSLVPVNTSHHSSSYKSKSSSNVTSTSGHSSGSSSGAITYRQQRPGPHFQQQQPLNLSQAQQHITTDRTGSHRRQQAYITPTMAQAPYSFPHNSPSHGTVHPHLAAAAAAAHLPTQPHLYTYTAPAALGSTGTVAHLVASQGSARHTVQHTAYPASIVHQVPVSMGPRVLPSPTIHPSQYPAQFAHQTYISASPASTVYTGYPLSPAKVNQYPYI
Summary of the method: (§2)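 Single-point profiling at 10 µM in a panel of 78 protein kinases. Kinase activity is expressed as a percentage relative to control assays without compound.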

[3] = molecular target: Serine/threonine-protein kinase Chk2 (Homo sapiens) (UniProt O96017); test: Inhibition of CHK2 assessed as residual activity at 10 uM by Cherenkov counting relative to control in presence of 20 uM ATP; summary of the method: as §2
Sequence of Serine/threonine-protein kinase Chk2 (Homo sapiens) (O96017 whole entry): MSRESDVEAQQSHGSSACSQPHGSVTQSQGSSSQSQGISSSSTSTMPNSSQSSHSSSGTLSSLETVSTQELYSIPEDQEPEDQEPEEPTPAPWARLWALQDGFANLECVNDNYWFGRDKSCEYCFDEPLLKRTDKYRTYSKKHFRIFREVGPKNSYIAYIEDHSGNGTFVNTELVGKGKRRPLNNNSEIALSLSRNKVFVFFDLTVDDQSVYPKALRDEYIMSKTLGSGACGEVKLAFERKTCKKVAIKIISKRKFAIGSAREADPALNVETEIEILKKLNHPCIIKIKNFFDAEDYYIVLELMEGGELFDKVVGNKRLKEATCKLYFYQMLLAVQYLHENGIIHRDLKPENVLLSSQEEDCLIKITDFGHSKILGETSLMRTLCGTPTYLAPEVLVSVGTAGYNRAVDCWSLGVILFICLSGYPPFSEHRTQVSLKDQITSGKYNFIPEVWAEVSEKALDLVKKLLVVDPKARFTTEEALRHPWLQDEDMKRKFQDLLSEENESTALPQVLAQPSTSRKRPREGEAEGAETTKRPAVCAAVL

[4] = molecular target: Proto-oncogene tyrosine-protein kinase Src (Homo sapiens) (UniProt P12931); test: Inhibition of Src assessed as residual activity at 10 uM by Cherenkov counting relative to control in presence of 50 uM ATP; summary of the method: as §1
Sequence of Proto-oncogene tyrosine-protein kinase Src (Homo sapiens) (P12931 2-536 limits assumed): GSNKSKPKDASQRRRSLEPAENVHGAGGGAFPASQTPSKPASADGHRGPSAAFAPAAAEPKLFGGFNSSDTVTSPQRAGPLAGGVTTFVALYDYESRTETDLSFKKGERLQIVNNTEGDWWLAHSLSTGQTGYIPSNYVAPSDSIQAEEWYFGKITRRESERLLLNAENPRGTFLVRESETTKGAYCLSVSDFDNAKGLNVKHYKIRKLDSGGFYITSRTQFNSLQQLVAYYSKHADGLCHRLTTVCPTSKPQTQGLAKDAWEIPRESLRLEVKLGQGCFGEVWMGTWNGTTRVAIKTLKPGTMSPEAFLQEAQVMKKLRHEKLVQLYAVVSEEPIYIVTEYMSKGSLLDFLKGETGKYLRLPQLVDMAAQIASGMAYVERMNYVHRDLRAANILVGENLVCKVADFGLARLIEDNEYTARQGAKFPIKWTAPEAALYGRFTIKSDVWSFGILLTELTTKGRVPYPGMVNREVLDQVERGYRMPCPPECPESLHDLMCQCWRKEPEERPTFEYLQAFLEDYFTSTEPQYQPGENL

[5] = molecular target: T1, Casein kinase I isoform delta (Homo sapiens, UniProt P48730); test: Inhibition of CK1delta assessed as residual activity at 0.1 uM by Cherenkov counting relative to control in presence of 20 uM ATP
T1 sequence (P48730 whole entry, looked up, canonical isoform): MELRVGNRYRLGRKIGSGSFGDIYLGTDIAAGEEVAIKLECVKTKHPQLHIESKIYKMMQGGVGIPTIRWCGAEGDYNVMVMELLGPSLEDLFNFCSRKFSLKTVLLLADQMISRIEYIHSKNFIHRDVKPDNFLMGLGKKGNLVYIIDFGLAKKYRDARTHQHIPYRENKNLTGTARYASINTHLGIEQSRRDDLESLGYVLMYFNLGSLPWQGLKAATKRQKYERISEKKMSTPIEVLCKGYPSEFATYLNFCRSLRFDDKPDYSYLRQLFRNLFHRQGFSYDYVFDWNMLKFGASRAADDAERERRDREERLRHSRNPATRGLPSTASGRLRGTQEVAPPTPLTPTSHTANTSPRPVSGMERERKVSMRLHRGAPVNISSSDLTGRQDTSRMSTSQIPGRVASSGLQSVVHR
Summary of the method: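 CK1δ tested within a 76-protein-kinase panel with compound at 0.1 µM. ATP for each kinase was set near its Km for ATP. Read-out was residual activity as % of control assays without compound, given as mean ± SD, n = 3.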

[6] = molecular target: T2, Inhibitor of nuclear factor kappa-B kinase subunit epsilon (Homo sapiens) (UniProt Q14164); test: Inhibition of IKKepsilon assessed as residual activity at 0.1 uM by Cherenkov counting relative to control in presence of 50 uM ATP
T2 sequence (whole entry): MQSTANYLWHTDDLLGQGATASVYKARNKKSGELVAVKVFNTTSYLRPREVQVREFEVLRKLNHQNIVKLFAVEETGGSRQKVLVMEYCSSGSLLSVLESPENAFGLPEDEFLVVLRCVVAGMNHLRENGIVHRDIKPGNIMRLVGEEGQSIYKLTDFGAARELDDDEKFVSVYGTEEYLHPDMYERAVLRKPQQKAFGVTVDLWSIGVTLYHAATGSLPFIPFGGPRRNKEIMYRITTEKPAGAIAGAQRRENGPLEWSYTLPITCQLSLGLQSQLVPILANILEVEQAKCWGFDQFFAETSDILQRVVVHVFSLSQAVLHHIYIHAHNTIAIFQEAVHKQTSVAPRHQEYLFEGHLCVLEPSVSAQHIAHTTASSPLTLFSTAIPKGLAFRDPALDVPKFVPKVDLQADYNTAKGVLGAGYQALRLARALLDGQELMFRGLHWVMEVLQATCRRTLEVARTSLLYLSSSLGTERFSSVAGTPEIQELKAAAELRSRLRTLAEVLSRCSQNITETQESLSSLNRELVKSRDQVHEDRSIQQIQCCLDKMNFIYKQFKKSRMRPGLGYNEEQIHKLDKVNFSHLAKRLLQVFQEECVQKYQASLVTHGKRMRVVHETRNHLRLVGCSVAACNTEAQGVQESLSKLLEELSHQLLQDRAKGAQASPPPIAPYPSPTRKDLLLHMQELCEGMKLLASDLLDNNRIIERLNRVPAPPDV
Summary of the method: (§3)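 Single-concentration screen at 0.1 µM across a panel of 76 protein kinases. Each kinase was run at an ATP concentration approximating its ATP Km. Results are % mean residual activity versus control assays without compound (n = 3 ± SD).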

[7] = molecular target: T1, Casein kinase I isoform delta; test: Inhibition of recombinant CK1delta kinase domain at 5 nM by ATP competitive binding assay
[8] = molecular target: Serine/threonine-protein kinase pim-2 (Homo sapiens) (UniProt Q9P1W9); test: Inhibition of PIM2 assessed as residual activity at 0.1 uM by Cherenkov counting relative to control in presence of 5 uM ATP
Sequence of Serine/threonine-protein kinase pim-2 (Homo sapiens) (Q9P1W9 whole entry, looked up): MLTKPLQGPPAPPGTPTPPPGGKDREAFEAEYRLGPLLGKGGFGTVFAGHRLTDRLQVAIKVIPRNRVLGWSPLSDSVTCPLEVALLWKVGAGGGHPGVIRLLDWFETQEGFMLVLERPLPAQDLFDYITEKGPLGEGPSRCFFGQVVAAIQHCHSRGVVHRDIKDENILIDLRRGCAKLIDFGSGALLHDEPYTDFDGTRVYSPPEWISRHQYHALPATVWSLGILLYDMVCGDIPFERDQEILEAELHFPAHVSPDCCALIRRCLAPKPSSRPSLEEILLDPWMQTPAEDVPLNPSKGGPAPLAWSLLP
Summary of the method: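 Single-concentration selectivity screen at 0.1 μM against a panel of 76 protein kinases. Each kinase was run at an ATP level approximating its Km for ATP. Output is mean residual activity as % of the control assay without compound, n = 3 ± SD.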

[9] = Cell cycle arrest in human AC1-M88 cells assessed as accumulation at G2 phase at 0.38 uM after 48 hrs by propidium iodide staining-based FACS analysis; assay type: functional
[10] = molecular target: Mitogen-activated protein kinase 13 (Homo sapiens) (UniProt O15264); test: Inhibition of p38delta assessed as residual activity at 0.1 uM by Cherenkov counting relative to control
Summary of the method: (§4)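 Single-concentration screen at 0.1 μM in a 76-kinase panel. ATP for each kinase was set near its Km for ATP. Residual activity is given as a percentage of control assays without compound, mean of n = 3 ± SD.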

[11] = molecular target: T3, Serine/threonine-protein kinase Sgk1 (Homo sapiens) (UniProt O00141); test: Inhibition of SGK1 assessed as residual activity at 0.1 uM by Cherenkov counting relative to control in presence of 20 uM ATP; summary of the method: as §4
T3 sequence (whole entry): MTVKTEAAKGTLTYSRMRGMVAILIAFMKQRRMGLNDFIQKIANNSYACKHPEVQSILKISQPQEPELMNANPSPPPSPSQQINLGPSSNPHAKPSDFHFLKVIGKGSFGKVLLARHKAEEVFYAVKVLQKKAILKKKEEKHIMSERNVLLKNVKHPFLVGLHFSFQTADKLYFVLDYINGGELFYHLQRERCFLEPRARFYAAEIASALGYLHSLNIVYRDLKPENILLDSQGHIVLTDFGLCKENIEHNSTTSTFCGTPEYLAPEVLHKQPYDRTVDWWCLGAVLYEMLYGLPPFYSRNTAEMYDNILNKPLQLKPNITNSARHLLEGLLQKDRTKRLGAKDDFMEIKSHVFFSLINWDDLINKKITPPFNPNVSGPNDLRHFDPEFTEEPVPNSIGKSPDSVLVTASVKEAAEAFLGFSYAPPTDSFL

[12] = molecular target: Proto-oncogene tyrosine-protein kinase Src (Homo sapiens) (UniProt P12931); test: Inhibition of Src assessed as residual activity at 0.1 uM by Cherenkov counting relative to control in presence of 50 uM ATP; summary of the method: as §4
[13] = Cell cycle arrest in human AC1-M88 cells assessed as accumulation at S phase at 0.38 uM after 48 hrs by propidium iodide staining-based FACS analysis; assay type: functional
[14] = molecular target: Protein kinase C alpha type (Homo sapiens) (UniProt P17252); test: Inhibition of PKCalpha assessed as residual activity at 0.1 uM by Cherenkov counting relative to control in presence of 20 uM ATP; summary of the method: as §4
[15] = molecular target: Tyrosine-protein kinase BTK (Homo sapiens) (UniProt Q06187); test: Inhibition of BTK assessed as residual activity at 0.1 uM by Cherenkov counting relative to control in presence of 50 uM ATP; summary of the method: as §3
Sequence of Tyrosine-protein kinase BTK (Homo sapiens) (Q06187 whole entry, the tested form may be a part, canonical isoform): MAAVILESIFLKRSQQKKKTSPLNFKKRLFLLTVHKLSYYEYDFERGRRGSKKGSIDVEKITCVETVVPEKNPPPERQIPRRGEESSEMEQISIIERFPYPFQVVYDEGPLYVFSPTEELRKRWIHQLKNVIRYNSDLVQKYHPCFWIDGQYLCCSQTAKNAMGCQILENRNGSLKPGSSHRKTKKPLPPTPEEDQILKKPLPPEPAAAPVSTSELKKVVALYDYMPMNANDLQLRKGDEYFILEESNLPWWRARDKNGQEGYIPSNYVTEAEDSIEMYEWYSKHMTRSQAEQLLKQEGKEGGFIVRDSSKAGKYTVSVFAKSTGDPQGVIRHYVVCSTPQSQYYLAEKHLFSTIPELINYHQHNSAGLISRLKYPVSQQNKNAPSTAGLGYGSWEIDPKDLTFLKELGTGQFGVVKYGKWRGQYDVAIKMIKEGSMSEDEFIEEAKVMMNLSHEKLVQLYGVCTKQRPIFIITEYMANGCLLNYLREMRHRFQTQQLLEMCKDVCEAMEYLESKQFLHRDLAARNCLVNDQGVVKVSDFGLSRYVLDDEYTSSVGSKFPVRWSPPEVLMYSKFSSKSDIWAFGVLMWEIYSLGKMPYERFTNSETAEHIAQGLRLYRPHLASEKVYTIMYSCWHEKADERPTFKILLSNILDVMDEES

[16] = test system: Casein kinase I isoform delta (Rattus norvegicus), Q06486 [M82F]; test: Inhibition of GST-fused rat CK1delta M82F mutant at 10 nM by Cherenkov counting in presence of 20 uM ATP

| Activity [1] [%] | Activity [2] [%] | Activity [3] [%] | Activity [4] [%] | Activity [5] [%] | Activity [6] [%] | inhibition [7] [%] | Activity [8] [%] | Activity [10] [%] | Activity [11] [%] | Activity [12] [%] | Activity [14] [%] | Activity [15] [%] | inhibition [16] | Structure (SMILES) | Activity [9] [%] | Activity [13] [%] |
| --- | --- | --- | --- | --- | --- | --- | --- | --- | --- | --- | --- | --- | --- | --- | --- | --- |
| 104 | 103 | 104 | 72 | – | – | – | – | – | – | – | – | – | – | CC(C)c1onc(-c2ccc(F)cc2)c1-c1ccncc1 | – | – |
| 105 | 103 | 109 | 90 | – | – | – | – | – | – | – | – | – | – | CC(C)c1noc(-c2ccc(F)cc2)c1-c1ccncc1 | – | – |
| – | – | – | – | 10 | 97 | 18 | 87 | 90 | 87 | 49 | 110 | 92 | – | COc1ccc(/C=C/C(=O)Nc2cc(-c3[nH]c(SC)nc3-c3ccc(F)cc3)ccn2)c(OC)c1 | 3.08 | 2.41 |
| – | – | – | – | 18 | 90 | – | 101 | 100 | 87 | 63 | 103 | 105 | inactive | COc1ccc(/C=C/C(=O)Nc2cc(-c3[nH]c([S+](C)[O-])nc3-c3ccc(F)cc3)ccn2)c(OC)c1 (stereo not drawn) | – | – |
